Assay results published in ChEMBL document CHEMBL1134445, “Design and synthesis of potent C(2)-symmetric diol-based HIV-1 protease inhibitors: effects of fluoro substitution” (J Med Chem, 2001).

Columns and labels:
[1] = molecular target: Human immunodeficiency virus type 1 protease (Human immunodeficiency virus 1) (UniProt Q72874); assay: Anti-HIV-1 activity against Wild type virus in MT-4 cells; format: functional, cell-based; conditions: MT4
Outline: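 MT4 cells infected with HIV-1; in vitro antiviral ED50 derived from colorimetric XTT read-out of virus cytopathic effect.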

[2] = molecular target: Human immunodeficiency virus type 1 protease (Human immunodeficiency virus 1) (UniProt Q72874); assay: Anti-HIV-1 activity against mutant HIV-1 in MT-4 cells (mutation selected with ritonavir); format: functional, cell-based; conditions: MT4
Outline: (§1)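 Resistant HIV-1 IIIb raised in MT4 cells: started at sub-ED50 drug with 20-50 TCID50 virus, p24 in supernatant tracked, cell-free virus passaged at 5-fold rising drug levels until growing above 50-fold wild-type ED50; these supernatants served as stocks. ED50 then determined in MT4 cells by XTT cytopathic-effect assay.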

[3] = molecular target: Human immunodeficiency virus type 1 protease (Human immunodeficiency virus 1) (UniProt Q72874); assay: Anti-HIV-1 activity against mutant HIV-1 in MT-4 cells (mutation selected with nelfinavir); format: functional, cell-based; conditions: MT4; outline: as §1
[4] = molecular target: Human immunodeficiency virus type 1 protease (Human immunodeficiency virus 1) (UniProt Q72874); assay: Anti-HIV-1 activity against mutant HIV-1 in MT-4 cells (mutation selected with saquinavir); format: functional, cell-based; conditions: MT4; outline: as §1
[5] = molecular target: Human immunodeficiency virus type 1 protease (Human immunodeficiency virus 1, UniProt Q72874); assay: Inhibitory concentration against HIV-1 protease
Outline: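 Recombinant HIV-1 protease, cloned and expressed in Escherichia coli; inhibition measured by fluorometric assay and reported as Ki.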

[6] = molecular target: Human immunodeficiency virus type 1 protease (Human immunodeficiency virus 1) (UniProt Q72874); assay: Anti-HIV-1 activity against mutant HIV-1 in MT-4 cells (mutation selected with compound 1); format: functional, cell-based; conditions: MT4; outline: as §1
[7] = tested on: Human immunodeficiency virus 1; assay: Anti-HIV-1 activity against Wild type virus. in MT-4 cells; format: functional; conditions: Human immunodeficiency virus 1, MT4; read-out: ED50 (the source's name)
Outline: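 Antiviral ED50 determined in MT4 cells infected with HIV-1; cytopathogenic effect read out by colorimetric XTT assay.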

SMILES	ED50 [1]	ED50 [2]	ED50 [3]	ED50 [4]	Ki [5]	ED50 [6]	EC50 [7]
O=C(NC1c2ccccc2C[C@H]1O)[C@H](OCc1ccccc1F)[C@H](O)[C@@H](O)[C@@H](OCc1ccccc1F)C(=O)N[C@H]1c2ccccc2C[C@H]1O (some centres undefined)	50 nM	510 nM	210 nM	80 nM	3.26 nM	270 nM	–
CNC(=O)[C@@H](NC(=O)[C@H](OCc1cc(F)ccc1F)[C@H](O)[C@@H](O)[C@@H](OCc1cc(F)ccc1F)C(=O)N[C@H](C(=O)NC)C(C)C)C(C)C	650 nM	10900 nM	1380 nM	1380 nM	1.98 nM	10700 nM	–
Cc1c(O)cccc1C(=O)N[C@@H](CSc1ccccc1)[C@H](O)CN1C[C@H]2CCCC[C@H]2C[C@H]1C(=O)NC(C)(C)C	20 nM	110 nM	2440 nM	120 nM	–	70 nM	–
CNC(=O)[C@@H](NC(=O)[C@H](OCc1ccc(F)cc1F)[C@H](O)[C@@H](O)[C@@H](OCc1ccc(F)cc1F)C(=O)N[C@H](C(=O)NC)C(C)C)C(C)C	720 nM	1890 nM	480 nM	1170 nM	1.12 nM	3350 nM	–
O=C(NC1c2ccccc2C[C@H]1O)[C@H](OCc1ccc(F)c(F)c1)[C@H](O)[C@@H](O)[C@@H](OCc1ccc(F)c(F)c1)C(=O)N[C@H]1c2ccccc2C[C@H]1O (some centres undefined)	130 nM	1300 nM	300 nM	160 nM	3.9 nM	1050 nM	–
O=C(NC1c2ccccc2C[C@H]1O)[C@H](OCc1cccc(F)c1)[C@H](O)[C@@H](O)[C@@H](OCc1cccc(F)c1)C(=O)N[C@H]1c2ccccc2C[C@H]1O (some centres undefined)	60 nM	530 nM	210 nM	950 nM	7.13 nM	180 nM	–
CNC(=O)[C@@H](NC(=O)[C@H](OCc1ccccc1F)[C@H](O)[C@@H](O)[C@@H](OCc1ccccc1F)C(=O)N[C@H](C(=O)NC)C(C)C)C(C)C	280 nM	7450 nM	1150 nM	630 nM	1.92 nM	9340 nM	–
CNC(=O)[C@@H](NC(=O)[C@H](OCc1cccc(F)c1F)[C@H](O)[C@@H](O)[C@@H](OCc1cccc(F)c1F)C(=O)N[C@H](C(=O)NC)C(C)C)C(C)C	660 nM	2260 nM	340 nM	1110 nM	1.28 nM	1540 nM	–
CNC(=O)[C@@H](NC(=O)[C@H](OCc1ccc(F)c(F)c1)[C@H](O)[C@@H](O)[C@@H](OCc1ccc(F)c(F)c1)C(=O)N[C@H](C(=O)NC)C(C)C)C(C)C	670 nM	1220 nM	850 nM	810 nM	1.98 nM	2840 nM	–
O=C(NC1c2ccccc2C[C@H]1O)[C@H](OCc1ccc(F)cc1)[C@H](O)[C@@H](O)[C@@H](OCc1ccc(F)cc1)C(=O)N[C@H]1c2ccccc2C[C@H]1O (some centres undefined)	250 nM	1130 nM	560 nM	–	5.39 nM	1130 nM	–
O=C(NC1c2ccccc2C[C@H]1O)[C@H](OCc1ccc(F)cc1F)[C@H](O)[C@@H](O)[C@@H](OCc1ccc(F)cc1F)C(=O)N[C@H]1c2ccccc2C[C@H]1O (some centres undefined)	110 nM	1730 nM	250 nM	370 nM	1.65 nM	670 nM	–
O=C(NC1c2ccccc2C[C@H]1O)[C@H](OCc1cc(F)ccc1F)[C@H](O)[C@@H](O)[C@@H](OCc1cc(F)ccc1F)C(=O)N[C@H]1c2ccccc2C[C@H]1O (some centres undefined)	20 nM	710 nM	100 nM	80 nM	3.29 nM	160 nM	–
CC(C)c1nc(CN(C)C(=O)N[C@H](C(=O)N[C@@H](Cc2ccccc2)C[C@H](O)[C@H](Cc2ccccc2)NC(=O)OCc2cncs2)C(C)C)cs1	60 nM	2470 nM	150 nM	410 nM	–	980 nM	–
CC(C)(C)NC(=O)[C@@H]1C[C@@H]2CCCC[C@@H]2CN1C[C@@H](O)[C@H](Cc1ccccc1)NC(=O)[C@H](CC(N)=O)NC(=O)c1ccc2ccccc2n1	10 nM	10 nM	30 nM	80 nM	–	10 nM	–
CNC(=O)[C@@H](NC(=O)[C@H](OCc1cccc(F)c1)[C@H](O)[C@@H](O)[C@@H](OCc1cccc(F)c1)C(=O)N[C@H](C(=O)NC)C(C)C)C(C)C	680 nM	1690 nM	1100 nM	1040 nM	1.83 nM	1840 nM	–
O=C(NC1c2ccccc2C[C@H]1O)[C@H](OCc1c(F)cccc1F)[C@H](O)[C@@H](O)[C@@H](OCc1c(F)cccc1F)C(=O)N[C@H]1c2ccccc2C[C@H]1O (some centres undefined)	60 nM	1390 nM	250 nM	130 nM	1.64 nM	310 nM	–
CNC(=O)[C@@H](NC(=O)[C@H](OCc1ccccc1)[C@H](O)[C@@H](O)[C@@H](OCc1ccccc1)C(=O)N[C@H](C(=O)NC)C(C)C)C(C)C	–	> 15000 nM	> 15000 nM	6100 nM	0.8 nM	8130 nM	1320 nM
CNC(=O)[C@@H](NC(=O)[C@H](OCc1ccc(F)cc1)[C@H](O)[C@@H](O)[C@@H](OCc1ccc(F)cc1)C(=O)N[C@H](C(=O)NC)C(C)C)C(C)C	1170 nM	970 nM	1320 nM	3650 nM	1.79 nM	7820 nM	–
O=C(NC1c2ccccc2C[C@H]1O)[C@H](OCc1cccc(F)c1F)[C@H](O)[C@@H](O)[C@@H](OCc1cccc(F)c1F)C(=O)N[C@H]1c2ccccc2C[C@H]1O (some centres undefined)	30 nM	880 nM	60 nM	50 nM	4 nM	240 nM	–
O=C(NC1c2ccccc2C[C@H]1O)[C@H](OCc1ccccc1)[C@H](O)[C@@H](O)[C@@H](OCc1ccccc1)C(=O)N[C@H]1c2ccccc2C[C@H]1O (some centres undefined)	100 nM	1280 nM	100 nM	70 nM	1.22 nM	460 nM	–
CNC(=O)[C@@H](NC(=O)[C@H](OCc1c(F)cccc1F)[C@H](O)[C@@H](O)[C@@H](OCc1c(F)cccc1F)C(=O)N[C@H](C(=O)NC)C(C)C)C(C)C	1350 nM	> 15000 nM	7140 nM	8140 nM	1.73 nM	> 15000 nM	–
CNC(=O)[C@@H](NC(=O)[C@H](OCc1cc(F)cc(F)c1)[C@H](O)[C@@H](O)[C@@H](OCc1cc(F)cc(F)c1)C(=O)N[C@H](C(=O)NC)C(C)C)C(C)C	420 nM	1400 nM	340 nM	1640 nM	1.98 nM	1320 nM	–
O=C(NC1c2ccccc2C[C@H]1O)[C@H](OCc1cc(F)cc(F)c1)[C@H](O)[C@@H](O)[C@@H](OCc1cc(F)cc(F)c1)C(=O)N[C@H]1c2ccccc2C[C@H]1O (some centres undefined)	50 nM	1060 nM	240 nM	90 nM	5 nM	230 nM	–
